V-ATPase pH: alters yeast V-ATPase proton transport; S. cerevisiae, pHLuorin cytosolic pH fluorescence; response, % at 10 µM; 350,000 compounds, 0.37% hits; in the data active = response mostly above about 7.3%, no sharp cut-off; inactive = mostly below about 5.4%; also: actives read high
rCAG binder: molecules binding r(CAG) RNA repeats; r(CAG) RNA repeat, TO-PRO-1 dye displacement fluorescence; inhibition, % at 3 µM; 370,000 compounds, 1.3% hits;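 active = inhibition above the plate cutoff, the mean of all test compounds on that plate plus 3 SD, cut at about 35% in these data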;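 also: 0% = DMSO alone and 100% = 100 µM mitoxantrone as full dye displacement; higher means more dye released from RNA so lower well fluorescence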
T cell modulator: T cell immune modulation candidate | 2C CD8+ T cell-vesicle binding, flow cytometry; stronger effect = lower value | response (vesicle binding), % at 7 µM | 330,000 compounds, 0.068% hits | AID 2052;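 active = response, share of CD8 T cells binding vesicles, and their 90th percentile fluorescence all below set limits, cut at about 80% in these data, passing the limit was not always enough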;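 also: values below 100% mean blocked vesicle binding to the CD8+ T cells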
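Benchmarks: naked versus QL9-loaded vesicles / Assay system: purified 2C TCR transgenic mouse naive CD8+ T cells / Technique: high-throughput flow cytometry with anti-B7-1 and anti-CD8 staining / Timing: Cell–vesicle co-incubation 1.5 h at 37 °C, staining 20 min on ice / Read-out: percent CD8+ FL2 mean versus row control / Probe or stimulus: QL9-loaded Drosophila micro-vesicles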
MPTP block: blocks calcium-induced mitochondrial swelling. 360,000 compounds, 1.4% hits. inhibition, % at 10 µM. AID 602449. isolated mouse mitochondria, Ca2+ swelling absorbance, 30 min;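 active = inhibition of 50% or more, scaled per plate between neutral and stimulator controls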;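 also: 0% = DMSO wells given calcium and 100% = 1 mM EGTA wells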
Exocytosis inh: blocks lytic granule exocytosis | 360,000 compounds, 0.66% hits | inhibition, % at 10 µM | TALL-104 LAMP-1 surface exposure, flow cytometry; cells stimulated with thapsigargin and PMA;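 active = inhibition above about 55%, limit read from the data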
B2AR ag: human beta-2 adrenergic receptor agonism by FAP. response, % (concentration not given with the values). Am2.2-beta2AR cells, FAP receptor internalization, flow cytometry. 340,000 compounds, 0.43% hits. P07550;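 active = response above a set limit, near 3 SD of response in nonfluorescent compounds, cut at about 42% in these data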
Target sequence (P07550 whole entry, looked up): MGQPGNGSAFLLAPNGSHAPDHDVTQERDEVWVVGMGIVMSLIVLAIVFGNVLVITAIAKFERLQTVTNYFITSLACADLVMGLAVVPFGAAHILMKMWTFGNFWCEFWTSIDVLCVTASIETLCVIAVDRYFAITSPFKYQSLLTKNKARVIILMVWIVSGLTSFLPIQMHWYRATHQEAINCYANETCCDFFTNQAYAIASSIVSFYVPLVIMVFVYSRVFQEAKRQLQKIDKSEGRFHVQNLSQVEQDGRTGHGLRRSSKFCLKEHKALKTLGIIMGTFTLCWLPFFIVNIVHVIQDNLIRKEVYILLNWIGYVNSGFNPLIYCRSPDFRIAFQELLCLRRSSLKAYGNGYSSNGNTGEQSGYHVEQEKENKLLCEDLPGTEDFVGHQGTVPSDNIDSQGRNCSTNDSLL
Rh123 counter: mitochondrial membrane potential, counter-screen; 5,000 compounds, 78% hits; shares compounds with MPTP block; isolated mitochondria, Rhodamine 123 fluorescence; inhibition, % at 10 µM; AID 624504; in the data active = inhibition above about 22%;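 also: 0% = DMSO vehicle and 100% = positive control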
MPTP abs DR: dose response confirmation of mitochondrial permeability transition pore inhibitors; isolated mitochondria swelling, absorbance; 780 compounds, 58% hits; IC50, µM; shares compounds with MPTP block; AID 651561; in the data active = IC50 below about 20 µM
MPTP counter DR: MPTP inhibitor counter-screen activity, dose response | isolated mitochondria counterscreen, fluorescence read-out | shares compounds with MPTP block | IC50, µM | AID 651564 | 780 compounds, 49% hits; in the data active = IC50 below about 80 µM
Starred values were filed as active, the others as inactive; i = inactive; . = not tested or not shown. Only some compounds are listed: those with a hit (about 3.8% of all), similar ones and a draw of the others.

SMILES	V-ATPase pH	rCAG binder	T cell modulator	MPTP block	Exocytosis inh	B2AR ag	Rh123 counter	others
Cc1nn(-c2ccccc2)c2sc(C(=O)NCCc3ccccc3)cc12	.	4.5	.	.	.	.	.
N#Cc1ccc(/C=C2\CC3(OC(=O)c4ccc(Cl)cc4)CCCN2C3)cc1 (stereo not drawn)	.	3.6	.	.	.	.	.
CC(C)C[C@@H](CCCc1ccccc1)CCC(=O)N(c1ccccc1)c1ccccc1	.	2.0	.	.	.	.	.
Cc1ccc(S(=O)(=O)n2ccc(-c3c(-c4ccc(F)cc4)noc3C)n2)cc1	.	0.4	.	.	.	.	.
CCc1ccc(C2C(C#N)=C(N)SC(N)=C2C#N)cc1	1.0	16.8	459.6	74.4*	1.4	-17.9	82.0*
Nc1nc(-c2ccco2)c(-c2ccco2)s1	-5.2	12.3	546.9	-1.6	10.1	5.3	.
COc1ccc(/C=N/NC(=O)c2[nH]c3ccc(Br)cc3c2-c2ccccc2)cc1	-4.3	6.2	293.3	45.5	1.4	27.2	.
Cc1ccsc1C=Nn1c(-c2n[nH]c3c2CCC3)n[nH]c1=S	.	8.6	.	.	.	.	.
COC(=O)C1CN(C2CCCC2)CCS(=O)(=O)N1Cc1ccc(Cl)cc1 (stereo not drawn)	.	3.6	.	.	.	.	.
Cc1cc(C)cc(NC(=S)NCCSc2ccc(Cl)cc2)c1	1.8	4.3	198.2	87.1*	0.1	-4.4	97.6*
CN(C(=O)[C@@H](Cc1ccccc1)NC(=O)[C@H]1O[C@@H](n2ccc(=O)[nH]c2=O)[C@H](O)[C@@H]1O)C1CCCCC1	.	0.1	.	.	.	.	.
COc1cccc(/C=C2\CC3(OC(=O)c4ccccc4)CCCN2C3)c1 (stereo not drawn)	.	-0.7	.	.	.	.	.
CCC(C)NS(=O)(=O)c1ccc(S(=O)(=O)N2CCCC3(CCCCC3)C2)cc1 (stereo not drawn)	-2.9	-1.6	335.7	88.0*	5.4	11.4	100.0*
COC(=O)[C@]12C[C@H](CC(=O)NCC3CCCCC3)C(=O)N(Cc3cccc4ccccc34)C1=C[C@H](C1CCCC1)O[C@@H]2C	.	12.7	.	.	.	.	.
COc1ccc(CC(=O)N(Cc2ccccc2)c2ccccc2C(=O)Nc2cc(OC)ccc2OC)cc1	.	5.5	.	.	.	.	.
COc1ccc(NC(=O)CNC(=O)Cn2c(C)cc3ccccc3c2=O)cc1OC	-0.3	0.8	181.9	70.0*	-0.5	6.6	24.2*
CCN(CC)S(=O)(=O)c1ccc(NC(=O)Nc2cccc(C(F)(F)F)c2)cc1	-4.8	34.5	346.1	84.2*	10.4	10.4	73.9*
CC(=O)Oc1ccccc1N(C(C)=O)S(=O)(=O)c1ccc2ccccc2c1	-1.4	-2.5	196.6	1.4	-6.9	2.6	.
CS(=O)(=O)c1ccc(Sc2nc3ccccc3[nH]2)c([N+](=O)[O-])c1	-3.6	6.8	348.3	9.7	-0.3	2.1	.
O=C(CCc1nc2ccccc2c(=O)[nH]1)N1CCN(C/C=C/c2ccccc2)CC1	1.1	0.1	427.4	67.9*	-2.4	-0.8	48.9*
CCCCCCOc1ccc(/C(C)=N/NC2=NCCN2)cc1	0.5	12.4	175.8	94.3*	58.8*	38.3	-1.9
CCN(CC)S(=O)(=O)c1cccc(NC(=O)CCSc2ccc(Cl)cc2)c1	-2.3	1.9	346.6	76.4*	-1.6	10.2	85.2*
CCOc1ccc(NC(=S)NCCCc2ccccc2)cc1	-1.0	-4.7	212.5	0.7	-6.4	0.3	.
C=CCC(=O)N(CC)CC1CCCN(CCc2cccc(F)c2)C1 (stereo not drawn)	-5.4	-7.5	313.5	-1.0	22.5	-4.6	.
Cc1ccc([N+](=O)[O-])cc1NC(=O)C(Sc1ccccc1)c1ccccc1 (stereo not drawn)	-1.7	2.6	278.8	94.3*	8.8	1.0	78.8*
SMILES	V-ATPase pH	rCAG binder	T cell modulator	MPTP block	Exocytosis inh	B2AR ag	Rh123 counter	others
Cc1cc(C)n(-c2nc(N(c3ccccc3)c3ccccc3)nc(-n3nc(C)cc3C)n2)n1	-2.4	.	266.1	80.5*	88.3*	33.1	2.1
c1ccc(COc2ccc(OCCCNC3CCCC3)cc2)cc1	-107.0	13.9	123.7	90.5*	-2.1	1.9	-10.6	MPTP abs DR=3.15*;MPTP counter DR=42.8*
N/C(=N\N=Cc1ccc2c(c1)OCO2)NN=Cc1ccc2c(c1)OCO2	-1.0	10.9	.	3.0	34.0	7.0	.
CC1CCCN(c2nc3ccccc3nc2C(C#N)S(=O)(=O)c2ccccc2)C1 (stereo not drawn)	-2.7	7.0	726.8	82.3*	-3.9	19.6	82.8*
O=C(O)c1ccc(NS(=O)(=O)c2cccc(C(=O)Nc3ccccc3[N+](=O)[O-])c2)cc1	0.1	7.0	.	-0.2	8.2	10.7	.
C#CCNC(=O)C[C@H]1C[C@@]2(C(=O)OC)C(=C[C@H](C(C)C)O[C@@H]2C2CC2)N(CCC2=CCCCC2)C1=O	.	3.7	.	.	.	.	.
Cc1ccc(NS(=O)(=O)c2ccc3c(c2)C(=O)c2ccccc2C3=O)c(C)c1	-1.8	6.0	323.2	82.1*	0.5	-5.5	72.1*
O=[N+]([O-])c1cc(S(=O)(=O)C(F)(F)F)ccc1Sc1nc2ccccc2[nH]1	3.6	8.7	129.6	56.6*	1.6	12.9	90.7*
O=C(CN1CCN(Cc2ccccc2)CC1)N/N=C\c1ccccc1[N+](=O)[O-]	.	2.1	.	.	.	.	.
Cc1ccc(O)c(C(C)c2c[nH]c3ccccc23)c1 (stereo not drawn)	.	3.6	.	.	.	.	.
Cc1nonc1NC(=O)CSc1nc(CCC2CCCC2)nc2ccccc12	1.0	1.3	226.5	65.8*	8.0	2.5	82.0*
C=CC[n+]1c(-c2ccc(OC)cc2)csc1NNC(=O)Nc1ccccc1	0.0	2.9	283.0	71.2*	-5.8	1.4	59.2*
Cc1ccc(NC(=O)c2cc(C(=O)c3cc(Cl)ccc3O)cn(-c3ccc(C)cc3)c2=O)cc1	-2.3	6.2	347.9	91.9*	-1.0	24.1	85.3*
Cc1ccccc1NC(=O)N(C)[C@H]1C[C@H]2c3[nH]c4c(-c5ccccc5)cccc4c3CCN2C[C@H]1[C@H](C)O	.	11.5	.	.	.	.	.
Cc1nn(C)c(C)c1CN(C)S(=O)(=O)c1ccc2ccccc2c1	-2.8	1.1	i	109.5*	-2.3	-13.6	102.1*
COC(=O)C1=C(C)N(Cc2cccc(C(F)(F)F)c2)C(=NCC2CC2)NC1c1ccc(F)cc1 (stereo not drawn)	.	8.2	.	.	.	.	.
O=C(CC1NCCc2ccccc21)Nc1ccc(Oc2ccccc2)cc1 (stereo not drawn)	0.1	-0.5	522.8	91.8*	8.4	-9.2	-17.1	MPTP abs DR=4.65*;MPTP counter DR=35.6*
FC(F)Sc1ccc(NC(=S)NC2CCCCC2)cc1	4.2	3.9	376.3	101.2*	2.9	0.9	79.0*
CCOC(=O)[C@]12CCCC=C1N(Cc1ccc(OC)cc1)C(=O)[C@@H]2CC(=O)NCc1cccc2ccccc12	.	4.4	.	.	.	.	.
